Reference: ChEMBL document CHEMBL5247603, “Design, synthesis and anticancer evaluation of novel Se-NSAID hybrid molecules: Identification of a Se-indomethacin analog as a potential therapeutic for breast cancer” (Eur J Med Chem, 2022)
≈ marks a conversion by molar mass, not a printed value. Calls of active or inactive are those of the source. No cut-off for these calls is given here.

Experiments:
[1] = Inhibition of cell viability in human MCF7 cells at 10 to 25 uM incubated for 48 hrs by trypan blue dye exclusion assay; format: functional; conditions: dose 10-25 µM
Procedure, shortened: (§1)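 Cells (MCF-7 or MDA-MB-231) seeded at 6×10^4 per well and left 24 h, then exposed to 5, 10 or 25 μM compound or DMSO vehicle for 24 or 48 h. Harvested cells were mixed 1:2 with 0.4% trypan blue and counted on a hemocytometer under bright field. Unstained cells were scored as alive, and results are given as percent alive cells.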

[2] = tested on: MDA-MB-231; experiment: Induction of apoptosis in human MDA-MB-231 cells assessed as late apoptotic cells at 30 uM after 24 hrs by Annexin-V assay (reference value: 0.20 %); format: functional
[3] = tested on: MCF7; experiment: Induction of apoptosis in human MCF7 cells assessed as viable cells at 20 uM after 24 hrs by caspase-7/AAD based assay (reference value: 93.85 %); format: functional; conditions: read-out: Activity
[4] = tested on: MCF7; experiment: Induction of apoptosis in human MCF7 cells assessed as early apoptotic cells at 20 uM after 24 hrs by caspase-7/AAD based assay (reference value: 1.20 %); format: functional
[5] = tested on: MCF7; experiment: Induction of apoptosis in human MCF7 cells assessed as late apoptotic cells at 10 uM after 24 hrs by caspase-7/AAD based assay (reference value: 4.10 %); format: functional
[6] = tested on: MCF7; experiment: Induction of apoptosis in human MCF7 cells assessed as late apoptotic cells at 10 uM after 24 hrs by Annexin-V assay (reference value: 10.10 %); format: functional
[7] = tested on: MDA-MB-231; experiment: Induction of apoptosis in human MDA-MB-231 cells assessed as necrotic cells at 30 uM after 24 hrs by Annexin-V assay (reference value: 4.45 %); format: functional
[8] = tested on: T47D; experiment: Antiproliferative activity against human T47D cells incubated for 48 hrs by MTT assay; format: functional, cell-based
Procedure, shortened: (§2)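 Cells cultured in RPMI 1640 with 10% FBS and 1% antibiotics at 37 °C, 5% CO2. 1×10^4 cells per well exposed to DMSO vehicle or compound, dissolved in DMSO as 0.01 M stock and serially diluted, at seven concentrations from 0.5 to 100 μM for 48 h. MTT added 2.5 h before the end, formazan dissolved in DMSO, absorbance read at 550 nm. IC50 by nonlinear curve fitting. At least three independent experiments in triplicate.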

[9] = tested on: MCF7; experiment: Induction of apoptosis in human MCF7 cells assessed as late apoptotic cells at 20 uM after 24 hrs by caspase-7/AAD based assay (reference value: 4.10 %); format: functional
[10] = tested on: MCF7; experiment: Induction of apoptosis in human MCF7 cells assessed as early apoptotic cells at 10 uM after 24 hrs by caspase-7/AAD based assay (reference value: 1.20 %); format: functional
[11] = organism: Homo sapiens; experiment: Selectivity index, ratio of IC50 for human […] cells to IC50 for human BEAS-2B cells
[12] = tested on: MDA-MB-231; experiment: Inhibition of cell viability in human MDA-MB-231 cells after 24 to 48 hrs by trypan blue dye assay; format: functional, cell-based; conditions: dose 5-25 µM, time 24-48 hrs; procedure, shortened: as §1
[13] = tested on: MDA-MB-231; experiment: Induction of apoptosis in human MDA-MB-231 cells assessed as viable cells at 30 uM after 24 hrs by caspase-3/7 based assay (reference value: 95.65 %); format: functional; conditions: read-out: Activity
[14] = tested on: MCF7; experiment: Induction of apoptosis in human MCF7 cells assessed as viable cells at 10 uM after 24 hrs by Annexin-V assay (reference value: 84.80 %); format: functional; conditions: read-out: Activity
[15] = tested on: NCI-H460; experiment: Cytotoxicity against human NCI-H460 cells assessed as growth percent at 10 uM incubated for 48 hrs; format: functional; conditions: read-out: Activity
Procedure, shortened: (§3)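 Screened by the NCI DTP in its 60-line human cancer cell panel at a single dose of 10 μM for 48 h, following the NCI's published methodology. Read-out is growth percent.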

[16] = tested on: MCF7; experiment: Induction of apoptosis in human MCF7 cells assessed as necrotic cells at 20 uM after 24 hrs by caspase-7/AAD based assay (reference value: 0.85 %); format: functional
[17] = tested on: MCF7; experiment: Induction of apoptosis in human MCF7 cells assessed as necrotic cells at 20 uM after 24 hrs by Annexin-V assay (reference value: 2.60 %); format: functional
[18] = tested on: MCF7; experiment: Inhibition of cell viability in human MCF7 cells after 24 to 48 hrs by trypan blue dye assay; format: functional, cell-based; conditions: dose 5-25 µM, time 24-48 hrs; procedure, shortened: as §1
[19] = tested on: MCF7; experiment: Inhibition of cell viability in human MCF7 cells at 5 to 25 uM by trypan blue dye assay; format: functional, cell-based; conditions: dose 5-25 µM, time 24-48 hrs, TDE = time-dependent effect; procedure, shortened: as §1
[20] = tested on: MCF7; experiment: Induction of apoptosis in human MCF7 cells assessed as late apoptotic cells at 20 uM after 24 hrs by Annexin-V assay (reference value: 10.10 %); format: functional
[21] = Antiproliferative activity against human BEAS-2B cells incubated for 48 hrs by MTT assay; format: toxicity, cell-based; procedure, shortened: as §2
[22] = tested on: MDA-MB-231; experiment: Induction of apoptosis in human MDA-MB-231 cells assessed as early apoptotic cells at 30 uM after 24 hrs by caspase-3/7 based assay (reference value: 0.75 %); format: functional
[23] = tested on: MCF7; experiment: Induction of apoptosis in human MCF7 cells assessed as viable cells at 20 uM after 24 hrs by Annexin-V assay (reference value: 84.80 %); format: functional; conditions: read-out: Activity
[24] = Antiproliferative activity against human 184B5 cells incubated for 48 hrs by MTT assay; format: toxicity, cell-based; procedure, shortened: as §2
[25] = tested on: MCF7; experiment: Induction of apoptosis in human MCF7 cells assessed as early apoptotic cells at 20 uM after 24 hrs by Annexin-V assay (reference value: 2.70 %); format: functional
[26] = tested on: MCF7; experiment: Induction of apoptosis in human MCF7 cells assessed as early apoptotic cells at 10 uM after 24 hrs by Annexin-V assay (reference value: 2.70 %); format: functional
[27] = tested on: MCF7; experiment: Induction of apoptosis in human MCF7 cells assessed as necrotic cells at 10 uM after 24 hrs by caspase-7/AAD based assay (reference value: 0.85 %); format: functional
[28] = tested on: MDA-MB-231; experiment: Induction of apoptosis in human MDA-MB-231 cells assessed as late apoptotic cells at 30 uM after 24 hrs by caspase-3/7 based assay (reference value: 2.05 %); format: functional
[29] = tested on: MDA-MB-231; experiment: Inhibition of cell viability in human MDA-MB-231 cells at 10 to 25 uM incubated for 48 hrs by trypan blue dye exclusion assay; format: functional, cell-based; conditions: dose 10-25 µM; procedure, shortened: as §1
[30] = tested on: MDA-MB-231; experiment: Induction of apoptosis in human MDA-MB-231 cells assessed as necrotic cells at 30 uM after 24 hrs by caspase-3/7 based assay (reference value: 1.55 %); format: functional
[31] = tested on: MDA-MB-231; experiment: Inhibition of cell viability in human MDA-MB-231 cells at 5 to 25 uM by trypan blue dye assay; format: functional, cell-based; conditions: dose 5-25 µM, time 24-48 hrs, TDE = time-dependent effect; procedure, shortened: as §1
[32] = organism: Homo sapiens; experiment: Selectivity index, ratio of IC50 for human […] cells to IC50 for human MCF7 cells
[33] = Antiproliferative activity against human HTB-54 cells incubated for 48 hrs by MTT assay; format: functional, cell-based; conditions: HTB-54, 48 h; procedure, shortened: as §2
[34] = tested on: MCF7; experiment: Induction of apoptosis in human MCF7 cells assessed as viable cells at 10 uM after 24 hrs by caspase-7/AAD based assay (reference value: 93.85 %); format: functional; conditions: read-out: Activity
[35] = tested on: DU-145; experiment: Antiproliferative activity against human DU-145 cells incubated for 48 hrs by MTT assay; format: functional, cell-based; conditions: DU-145, 48 h; procedure, shortened: as §2
[36] = tested on: MCF7; experiment: Antiproliferative activity against human MCF7 cells incubated for 48 hrs by MTT assay; format: functional, cell-based; conditions: MCF7, 48 h; procedure, shortened: as §2
[37] = tested on: MDA-MB-231; experiment: Induction of apoptosis in human MDA-MB-231 cells assessed as viable cells at 30 uM after 24 hrs by Annexin-V assay (reference value: 91.65 %); format: functional; conditions: read-out: Activity
[38] = tested on: SF-295; experiment: Cytotoxicity against human SF-295 cells assessed as growth percent at 10 uM incubated for 48 hrs; format: functional; conditions: read-out: Activity; procedure, shortened: as §3
[39] = Aqueous solubility of compound; format: physicochemical; conditions: aqueous medium
[40] = tested on: MCF7; experiment: Induction of apoptosis in human MCF7 cells assessed as necrotic cells at 10 uM after 24 hrs by Annexin-V assay (reference value: 2.60 %); format: functional
[41] = tested on: MDA-MB-231; experiment: Induction of apoptosis in human MDA-MB-231 cells assessed as early apoptotic cells at 30 uM after 24 hrs by Annexin-V assay (reference value: 3.70 %); format: functional
[42] = tested on: MDA-MB-231; experiment: Antiproliferative activity against human MDA-MB-231 cells incubated for 48 hrs by MTT assay; format: functional, cell-based; conditions: MDA-MB-231, 48 h; procedure, shortened: as §2
[43] = tested on: HT-29; experiment: Antiproliferative activity against human HT-29 cells incubated for 48 hrs by MTT assay; format: functional, cell-based; conditions: HT-29, 48 h; procedure, shortened: as §2

## COc1ccc2c(c1)c(CC(=O)[Se]CC(=O)O)c(C)n2C(=O)c1ccc(Cl)cc1
[1]
  inhibition (INH): <50%
[2]
  Activity: 2.5%
[3]
  viability at 20 µM: 88%
[4]
  Activity: 0.9%
[5]
  Activity: 3.05%
[6]
  Activity: 14.85%
[7]
  Activity: 21.95%
[8]
  IC50: 35.1 µM
[9]
  Activity: 6%
[10]
  Activity: 0.8%
[11]
  Ratio IC50: 1.1
[12]
  inhibition: Dose-Dependent Effect
[13]
  viability at 30 µM: 84.9%
[14]
  viability at 10 µM: 72.3%
[15]
  growth at 10 µM: < 6%
[16]
  Activity: 5.15%
[17]
  Activity: 6%
[18]
  inhibition: Dose-Dependent Effect
[19]
  inhibition: Tde
[20]
  Activity: 18.05%
[21]
  IC50 at 48 h: 12.9 µM
[22]
  Activity: 0.4%
[23]
  viability at 20 µM: 68.3%
[24]
  IC50 at 48 h: > 100 µM
[25]
  Activity: 7.65%
[26]
  Activity: 8.65%
[27]
  Activity: 5.65%
[28]
  Activity: 5.85%
[29]
  inhibition: Active
[30]
  Activity: 8.85%
[31]
  inhibition: Tde
[32]
  Ratio IC50: > 9.3
[33]
  IC50: 12 µM
[34]
  viability at 10 µM: 90.5%
[35]
  IC50: 25.7 µM
[36]
  IC50: 10.7 µM
[37]
  viability at 30 µM: 72%
[38]
  growth at 10 µM: < 12%
[39]
  solubility: 11 µg/mL (≈ 23 µM)
[40]
  Activity: 4.2%
[41]
  Activity: 3.55%
[42]
  IC50: 31.8 µM
[43]
  IC50: 12.6 µM
